HDAC3 inh: human HDAC3 inhibition. O15379. recombinant HDAC3, fluorogenic peptide/trypsin coupled, fluorescence. inhibition, % at 8.3 µM. 320,000 compounds, 0.15% hits. AID 2718; in the data active = inhibition above about 26%, passing the limit was not always enough; inconclusive = no clear call, values can overlap the other calls
T cell HTS: modulates CD8 T cell binding to vesicles. 2C CD8+ T cell-vesicle binding, flow cytometry; stronger effect = lower value. 330,000 compounds, 0.068% hits. AID 2052. response (vesicle binding), % at 7 µM;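 active = response, share of CD8 T cells binding vesicles, and their 90th percentile fluorescence all below set limits, cut at about 80% in these data, passing the limit was not always enough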;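 also: values below 100% mean blocked vesicle binding to the CD8+ T cells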
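Assay system: 2C TCR transgenic mouse naive CD8+ T cells, MACS-purified | Read-out: CD8+ gate FL2 mean fluorescence as % of same-row positive control | Signal: High-throughput flow cytometry with anti-B7-1 and anti-CD8 staining | Timing: Binding step 1.5 h, 37 °C, antibody labelling 20 min, ice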
Arr AP2 block: human beta-arrestin and AP2 interaction inhibition. FITC-arrestin peptide / GST-AP2 beads, flow cytometry; AP2 beta2 appendage carries R879A mutation. inhibition, % at 10 µM. 340,000 compounds, 0.31% hits. AID 504490;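 active = inhibition above a set limit, near 3 SD of compounds lacking own fluorescence, cut at about 54% in these data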;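 also: plate controls were DMSO wells for no effect and 5 µM unlabelled arrestin peptide for full effect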
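Test system: GST-tagged AP2 beta2-adaptin appendage (R879A) on 4 µm glutathione beads; also added: fluorescein-tagged arrestin peptide at 50 nM final; timing: 12 min plus 1 h, RT; signal: flow cytometry, FL1 (488/535 nm); read-out: percent drop in bead-associated FITC signal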
Pemphigus Ab inh: inhibitors of pemphigus antibody binding to human desmoglein-3 | 310,000 compounds, 0.48% hits | AID 588358 | P32926 | DSG3-coupled beads, scFv-anti-DSG3-GFP binding, flow cytometry; stronger effect = lower value | binding (percent of control), % at 10 µM;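 active = binding more than 3 SD below its plate's average and above zero; inconclusive = below that plate limit but binding exactly zero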
JMJD2C inh: blocks human GASC-1 demethylase activity; GST-JMJD2C(1-420) H3K9me3 demethylation, DELFIA europium; inhibition, % at 2.35 µM; 330,000 compounds, 0.069% hits; AID 2099;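 active = more than half of a compound's replicate wells show inhibition beyond 50%, single wells judged on their own value; inconclusive = some, but no more than half, of replicates pass 50% inhibition; inactive = no replicate passes 50% inhibition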;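 also: signal counts dimethyl H3K9 product captured on neutravidin plate; 0% = median of DMSO wells and 100% = 0.3 times that DMSO median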
LANA-H2B inh: blocks KSHV LANA binding to histone H2A/H2B | cell-free LANA-H2A/H2B peptide, fluorescence polarization | inhibition, % (concentration not given with the values) | 320,000 compounds, 0.6% hits | Q9QR71 | AID 2629; in the data active = inhibition mostly above about 10%, no sharp cut-off; inactive = mostly below about 6.7%
Target sequence (Q9QR71 whole entry, looked up): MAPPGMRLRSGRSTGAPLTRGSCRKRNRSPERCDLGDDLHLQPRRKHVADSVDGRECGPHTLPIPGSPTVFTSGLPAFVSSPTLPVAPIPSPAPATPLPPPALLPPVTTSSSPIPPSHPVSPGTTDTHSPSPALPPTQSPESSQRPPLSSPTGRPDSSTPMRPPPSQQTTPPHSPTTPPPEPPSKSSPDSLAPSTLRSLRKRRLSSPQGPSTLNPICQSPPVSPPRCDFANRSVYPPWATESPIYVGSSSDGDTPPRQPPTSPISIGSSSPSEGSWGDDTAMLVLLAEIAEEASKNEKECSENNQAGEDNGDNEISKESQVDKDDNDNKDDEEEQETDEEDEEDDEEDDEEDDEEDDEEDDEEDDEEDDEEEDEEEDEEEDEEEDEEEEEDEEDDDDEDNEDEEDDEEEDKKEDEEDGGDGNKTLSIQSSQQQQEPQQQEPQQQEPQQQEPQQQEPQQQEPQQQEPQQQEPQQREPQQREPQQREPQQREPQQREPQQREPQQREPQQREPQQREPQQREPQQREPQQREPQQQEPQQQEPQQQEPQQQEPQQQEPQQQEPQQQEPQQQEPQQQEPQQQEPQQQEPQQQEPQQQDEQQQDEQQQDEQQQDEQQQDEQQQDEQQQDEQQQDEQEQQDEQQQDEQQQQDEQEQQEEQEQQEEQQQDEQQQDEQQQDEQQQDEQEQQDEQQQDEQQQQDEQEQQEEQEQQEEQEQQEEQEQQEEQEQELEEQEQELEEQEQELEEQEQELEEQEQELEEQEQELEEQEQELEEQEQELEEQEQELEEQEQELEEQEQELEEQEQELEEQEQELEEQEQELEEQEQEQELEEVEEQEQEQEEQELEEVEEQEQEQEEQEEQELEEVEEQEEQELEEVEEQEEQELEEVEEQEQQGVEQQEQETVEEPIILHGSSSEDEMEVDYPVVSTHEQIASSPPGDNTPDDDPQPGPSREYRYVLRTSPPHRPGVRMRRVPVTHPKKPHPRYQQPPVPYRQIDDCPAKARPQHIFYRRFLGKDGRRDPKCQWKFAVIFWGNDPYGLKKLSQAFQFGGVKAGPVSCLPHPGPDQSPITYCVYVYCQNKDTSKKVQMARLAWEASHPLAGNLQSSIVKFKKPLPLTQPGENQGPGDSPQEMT
Numbers without * were called inactive; i = inactive; u = inconclusive; x = not tested or not shown; + = active, no number; ! = not confirmed by another sample. An excerpt weighted towards active compounds, which were near 1.6% of everything screened.

SMILES	HDAC3 inh	T cell HTS	Arr AP2 block	Pemphigus Ab inh	JMJD2C inh	LANA-H2B inh
CC(=O)Nc1ccc(S(=O)(=O)NC2(c3ccccc3)C(=O)N(C)C(=O)N(C)C2=O)cc1	x	x	1.8	101.6	x	x
COC(=O)CNc1nc(Cl)nc(Nc2ccc(Cl)cc2)n1	-2.2	150.1	30.5	75.5*	-4.8	-6.1
O=C(O)CC1S/C(=N/N=C/c2ccccn2)NC1=O (stereo not drawn)	7.6	135.5	0.4	101.0	-4.0	23.6*
COc1ccc(NC(=O)C(=O)N/N=C(\C)CC(=O)Nc2ccccn2)c(OC)c1	1.7	304.2	5.9	x	3.0	2.7
Cc1ccc2nc(-c3ccco3)c(Nc3ccccc3)n2c1	-14.4	224.8	6.7	84.5	0.2	2.1
COc1cccc(CN2CCN(Cc3cc4ccccc4o3)CC2CCO)c1 (stereo not drawn)	-4.5	308.7	11.5	95.2	-4.7	2.4
CCN(CC)/C(=N\S(=O)(=O)c1ccc(F)cc1)c1ccccc1	-1.1	456.7	1.0	99.0	-1.8	-2.3
COc1ccc(NS(=O)(=O)c2c(C)cc(C)cc2C)cc1	6.6	897.3	19.8	x	-18.7	-0.4
COc1cccc(C(C(=O)NC2CCCCC2)N(C(=O)c2csnn2)C2CC2)c1 (stereo not drawn)	1.4	326.4	12.2	102.6	3.0	12.9*
Fc1ccc(CN2C3=NCCCN3c3ccccc32)cc1	0.6	488.1	3.4	98.0	-9.9	58.9*
CCN1CCS/C1=C\C=C\C1=[N+](CC)CCS1	x	x	-39.8	107.6	-15.5	x
O=P(OCC1CCCO1)(OCC1CCCO1)OCC1CCCO1 (stereo not drawn)	x	x	40.7	x	x	x
S=c1[nH]nc(COc2ccccc2)n1/N=C/C=C/c1ccccc1	-8.7	356.8	-17.8	101.7	-4.6	-1.5
CN(C)S(=O)(=O)c1cccc(NC(=O)COC(=O)c2cc3ccccc3oc2=O)c1	-6.3	309.8	1.6	71.2*	12.6	-0.4
COc1ccc(Cl)cc1N(CC(=O)N1CCC(C)CC1)S(C)(=O)=O	-1.3	443.4	14.5	80.9*	4.5	-2.4
CC(=O)O[C@]1(C(C)=O)CC[C@H]2[C@@H]3C=C(Cl)C4=CC(=O)[C@@H]5C[C@@H]5[C@]4(C)[C@H]3CC[C@@]21C	2.1	617.2	-2.0	102.5	21.4	15.1*!
CC(=O)C1=C(O)C(=O)OC1c1ccc(C)cc1 (stereo not drawn)	17.4	275.8	10.3	98.1	4.5	-22.4
Cc1ccc(F)cc1NC(=O)C1C2CCC(O2)C1C(=O)O (stereo not drawn)	-0.5	200.7	29.5	91.5	-3.9	1.4
Cc1ccsc1C(=O)OCc1nc2ccccc2c(=O)[nH]1	-11.7	433.0	-12.3	121.9	103.0*	-2.3
COc1cc(C(=O)OCC(=O)Nc2ccccc2C(=O)NC2CC2)c([N+](=O)[O-])cc1OC	-2.2	179.2	-1.8	101.7	4.1	-0.8
COc1ccc(N2CCN(C(=O)c3cccc(Cn4cc(Cl)cn4)c3)CC2)cc1	0.4	140.1	15.4	26.4*	2.4	3.0
COc1ccc(Cl)cc1N(CC(=O)N1CCCC1)S(C)(=O)=O	-1.8	253.5	13.1	118.3	0.4	1.6
Cc1nc2ccccc2n2c(O)c(CC(=O)O)cc12	4.1	295.3	9.9	100.0	1.3	26.7*
Cc1ccccc1-c1cccc([C@@H]2C[C@H]3[C@H](CON3C)CN2S(=O)(=O)c2ccccc2C)c1	x	x	-7.7	95.5	x	x
Nc1c(-c2ccccc2)cnc2cc(-c3ccccc3)nn12	x	x	-6.0	79.6*	-12.6	x
SMILES	HDAC3 inh	T cell HTS	Arr AP2 block	Pemphigus Ab inh	JMJD2C inh	LANA-H2B inh
COc1cc(OC)c(N(C)C(=O)c2cn(C)c(=O)c3cc(OC)c(OC)cc23)cc1Cl	53.9*	195.0	28.3	u	112.0	-2.8
O=C(CSc1nnc(-c2ccccc2)n1C1CCCCC1)N1CCCC1	-5.4	419.2	-7.8	96.6	-3.1	-0.5
CCc1ccc(C2C(C#N)=C(N)N(N(C)C)C3=C2C(=O)CCC3)cc1 (stereo not drawn)	3.6	208.5	-7.0	110.4	12.4	-0.8
Cc1nc2ccccc2c(=O)n1/N=C/c1ccc(OC(F)F)cc1	4.3	145.3	28.6	103.2	-1.3	-3.0
COc1cc2ccccc2cc1C(=O)Nc1nccs1	-4.1	805.5	4.1	102.1	-6.6	20.2*
Cc1ccc(S(=O)(=O)NCc2ccccc2)cc1C(=O)NCc1ccccn1	-1.2	258.6	-2.7	107.6	-5.4	2.8
Cc1nc2ccc(NC(=O)c3ccc(S(=O)(=O)N4CCOCC4)cc3)cc2s1	-1.6	375.6	14.4	81.3*	-0.6	0.5
CCOc1ccc(NC(=O)c2ccc(NC(=O)CSc3nc4ccccc4c(=O)[nH]3)cc2)cc1	-1.1	470.0	12.9	80.7*	-5.7	1.5
CCCCCN(C(=O)CCC(=O)OCC(=O)c1cccc(OC)c1)c1c(N)n(CCCC)c(=O)[nH]c1=O	1.7	259.8	-6.6	101.6	58.7*	3.7
O=C1/C(=C/C=C/c2ccco2)SC(=S)N1NS(=O)(=O)c1ccccc1	4.5	495.2	25.7	51.1*	3.4	2.8
Cc1n[nH]c2ccc([N+](=O)[O-])cc2c1=O	x	x	x	98.2	x	x
COc1ccc(CCN2CCC(Nc3nc4ccccc4n3Cc3ccc(F)cc3)CC2)cc1	0.7	104.5	-0.5	114.7	-23.2	13.9*
O=C(CSc1ccccc1F)NCC(c1ccco1)N1CCCCC1 (stereo not drawn)	x	x	x	102.2	x	x
O=C1NN=C2CCCCCC12 (stereo not drawn)	x	x	x	110.1	x	x
O=C(CSc1ccc(Cl)cc1)OCC(=O)N1CCN(c2ccccc2)CC1	x	x	33.4	101.7	x	x
CCOC(=O)C1=C(COC(=O)c2ccccc2[N+](=O)[O-])NC(=O)NC1C (stereo not drawn)	2.8	449.1	0.2	94.5	-0.3	1.6
Cc1cc(C)cc(NC(=S)N2CCN(c3ncccn3)CC2)c1	2.8	147.1	-0.1	99.2	9.6	21.3*
O=C(CSc1nc(O)c(-c2ccccc2)c(=O)[nH]1)N1CCOCC1	-4.3	323.5	-46.0	93.2	4.4	3.7
Cc1cc(NC(=O)CSc2nnc(-c3c[nH]c4ccccc34)n2-c2ccc(F)cc2)no1	0.0	318.9	-0.2	14.2*	x	0.7
Cn1ncc(Cl)c1C(=O)NCC1CCCO1 (stereo not drawn)	-2.1	i	-1.6	115.8	-0.8	13.6*
Cc1ccc(C(=O)NCCNS(=O)(=O)c2ccccc2[N+](=O)[O-])cc1	1.6	0.0	-7.2	112.8	-11.5	2.3
CCOC(=O)C(C(C)=O)C(c1ccc(OC)cc1)C(C(C)=O)C(=O)OCC (stereo not drawn)	8.3	464.9	5.1	99.0	3.1	-5.2

Screens (PubChem)
